Data as given in ChEMBL document CHEMBL1126092, “Design, synthesis, and biological evaluation of novel 4-substituted 1-methyl-1,2,3,6-tetrahydropyridine analogs of MPTP” (J Med Chem, 1992).

Assays:
Settings in all cases: cattle
[1] = target: T1, Amine oxidase [flavin-containing] B (Bos taurus, UniProt P56560); test: Selectivity ratio for Vmax and KM values against MAO-B enzyme from bovine liver mitochondria
T1 sequence (P56560 whole entry): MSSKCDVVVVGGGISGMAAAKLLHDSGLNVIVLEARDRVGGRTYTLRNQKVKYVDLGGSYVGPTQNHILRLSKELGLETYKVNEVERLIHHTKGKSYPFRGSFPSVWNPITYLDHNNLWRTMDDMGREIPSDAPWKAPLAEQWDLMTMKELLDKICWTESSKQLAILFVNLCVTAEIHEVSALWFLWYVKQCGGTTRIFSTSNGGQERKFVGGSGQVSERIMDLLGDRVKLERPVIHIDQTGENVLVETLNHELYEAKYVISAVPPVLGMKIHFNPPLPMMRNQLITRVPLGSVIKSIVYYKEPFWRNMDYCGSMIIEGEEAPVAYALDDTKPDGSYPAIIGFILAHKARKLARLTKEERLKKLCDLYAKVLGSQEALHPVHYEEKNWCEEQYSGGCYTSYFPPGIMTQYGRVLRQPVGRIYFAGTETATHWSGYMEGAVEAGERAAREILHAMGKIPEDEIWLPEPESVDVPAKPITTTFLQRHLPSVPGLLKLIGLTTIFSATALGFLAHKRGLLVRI
In short: (§1)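 Bovine liver mitochondrial MAO-B, 0.05 unit/mL (unit = 1 μmol benzylamine→benzaldehyde per min; equivalent to 3.7 nmol protein), incubated at 37 °C in 0.1 M sodium phosphate pH 7.4. Reaction started by substrate addition, final 0.1–3.0 mM. Product formation monitored spectrophotometrically, initial rates taken 30–180 s after enzyme addition. Apparent Vmax and KM from double reciprocal plot.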

[2] = target: T1, Amine oxidase [flavin-containing] B; test: (§2) Tested against Monoamine oxidase B enzyme from bovine liver mitochondria; in short: as §1
[3] = target: T2, Monoamine oxidase B (MAO-B) (Bos taurus, UniProt P56560); test: as §2; in short: as §1
T2 sequence (P56560 whole entry): T1 sequence (P56560 whole entry)

CN1CC=C(OC(=O)N(C)c2ccccc2)CC1
Ratio [1]: 67

CN1CC=C(c2ccccc2)CC1
Ratio [1]: 523 | Vmax [2]: 204 nM/min | Km [3]: 390 µM

CN1CC=C(OC(=O)N(C)C)CC1
Ratio [1]: 57

CN1CC=C(Oc2ccccc2)CC1
Ratio [1]: 688

CN1CC=C(Sc2ccccc2)CC1
Ratio [1]: 3425

CN1CC=C(Cc2ccccc2)CC1
Ratio [1]: 2674
